Nine compounds from ChEMBL document CHEMBL3352663, “Inhibition of group IVA cytosolic phospholipase A2 by thiazolyl ketones in vitro, ex vivo, and in vivo” (J Med Chem, 2014) can be followed below.

Molecules are shown by their SMILES. Calls of active or inactive are those of the source. The rule behind the calls is not given here. Bounds are passed on as bounds.

Assay [1] concerns the target T1, Cytosolic phospholipase A2 (Homo sapiens) (UniProt P47712).
T1 sequence (whole entry): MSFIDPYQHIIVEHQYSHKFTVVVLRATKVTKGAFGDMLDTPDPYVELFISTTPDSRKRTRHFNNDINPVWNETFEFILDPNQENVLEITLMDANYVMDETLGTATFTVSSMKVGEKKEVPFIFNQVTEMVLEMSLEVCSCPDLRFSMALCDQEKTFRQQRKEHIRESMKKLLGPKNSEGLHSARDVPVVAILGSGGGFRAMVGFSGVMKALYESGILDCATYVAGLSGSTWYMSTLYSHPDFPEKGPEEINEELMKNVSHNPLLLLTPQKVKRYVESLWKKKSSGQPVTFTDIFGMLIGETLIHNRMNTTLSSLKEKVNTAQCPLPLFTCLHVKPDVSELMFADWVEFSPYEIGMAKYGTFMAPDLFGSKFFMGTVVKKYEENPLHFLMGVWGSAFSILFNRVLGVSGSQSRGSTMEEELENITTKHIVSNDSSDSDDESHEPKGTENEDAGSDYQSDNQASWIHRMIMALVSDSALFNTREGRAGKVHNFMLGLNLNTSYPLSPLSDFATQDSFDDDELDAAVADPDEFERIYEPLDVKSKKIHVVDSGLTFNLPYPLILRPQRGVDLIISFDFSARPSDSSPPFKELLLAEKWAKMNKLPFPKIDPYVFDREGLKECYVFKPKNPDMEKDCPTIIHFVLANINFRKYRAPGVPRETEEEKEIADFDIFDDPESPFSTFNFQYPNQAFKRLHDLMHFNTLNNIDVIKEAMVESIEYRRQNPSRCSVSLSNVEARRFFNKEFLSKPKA
Kind of assay: Inhibition of human recombinant GIVA cPLA2 using 400 uM Triton X-100/97 uM PAPC/1.8 uM 14C-labeled PAPC/3uM PIP2 substrate mixedmicelles. In a few lines:
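Modified Dole assay of recombinant human GIVA cPLA2. Mixed micelles contained 400 µM Triton X-100, 97 µM PAPC, 1.8 µM 14C-PAPC and 3 µM PIP2 in 100 mM HEPES pH 7.5 with 90 µM CaCl2, 2 mM DTT and 0.1 mg/mL BSA. Percent inhibition was measured at 0.091 mole fraction inhibitor. XI(50) is the mole fraction giving 50% inhibition.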

For assay [2], the system named is SW982. The assay is described as follows: Inhibition of IL-1beta-induced arachidonic acid release in human SW982 cells using [3H]AA at 10 uM by liquid scintillation counting. It counts as functional. The settings on record: for inhibition at 10 µM: SW982, 4 h. The method, boiled down:
(§1)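 SW982 synovial sarcoma cells were serum-starved and labelled overnight with 3H-AA (0.4 µCi/mL) and 14C-OA (0.067 µCi/mL), then washed with PBS/fBSA. They were pretreated 1 h with inhibitor (10 µM single point, or 0-20 µM for IC50), then stimulated with IL-1β 10 ng/mL for 4 h. Released radioactivity was counted by scintillation relative to total incorporated label; DMSO served as vehicle; ≥3 independent experiments in triplicate.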

In assay [3] the target is T1, Cytosolic phospholipase A2 (Homo sapiens). The assay is described as follows: Inhibition of human recombinant GIVA cPLA2 using 400 uM Triton X-100/97 uM PAPC/1.8 uM 14C-labeled PAPC/3uM PIP2 substrate mixedmicelles at 0.091 mole fraction.
The test system of assay [4] is SW982. The assay is described as follows: Inhibition of IL-1beta-induced arachidonic acid release in human SW982 cells using [3H]AA by liquid scintillation counting. It counts as functional, cell-based. In a few lines:
as §1

Assay [5] is filed under the species Homo sapiens. Kind of assay: Inhibition of human recombinant GV sPLA2 using 400 uM Triton X-100/98.3 uM PAPC/1.7 uM 14C-labeled PAPC substrate mixedmicelles at 1 uM.
Assay [6] concerns SW982. Kind of assay: Inhibition of IL-1beta-induced oleic acid release in human SW982 cells using [3H]OA at 0 to 20 uM by liquid scintillation counting. The assay is classed as functional, cell-based.
Assay [7] has as its target T1, Cytosolic phospholipase A2 (Homo sapiens). Kind of assay: Inhibition of human recombinant GIVA cPLA2 at 1 uM in vitro vesicle assay. The method, boiled down:
(§2)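 Recombinant human GIVA cPLA2 was preincubated with 1% DMSO ± inhibitor (80 s at 37 °C, then 10 min at 25 °C). Sonicated vesicles of 1-palmitoyl-2-[14C]arachidonyl-PC (0.2 μM) were added and incubated 1 h at 37 °C. The reaction was stopped with chloroform/methanol. Single-point tests used 1 µM inhibitor; IC50 determinations used 0-3 µM.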

Assay [8] deals with SW982. Kind of assay: Inhibition of IL-1beta-induced oleic acid release in human SW982 cells using [3H]OA at 10 uM by liquid scintillation counting. The following applies: SW982, 4 h. It counts as functional.
Assay [9] has as its target T2, Cytosolic phospholipase A2 (Homo sapiens, UniProt P47712).
T2 sequence (P47712 whole entry): T1 sequence (whole entry)
Kind of assay: Inhibition of human recombinant GIVA cPLA2 in vitro vesicle assay. The method, boiled down:
as §2

Assay [10] concerns Mus musculus. The assay is described as follows: Antiinflammatory activity in DBA/1 mouse […] model assessed as reduction in peripheral tissue inflammatory cell infiltration at 7.5 mg/kg, ip treatment started on day 21 after […] measured on day 32. It counts as functional, organism-based. Details: dose 7.5 mg/kg. In a few lines: (§3)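 Prophylactic collagen-induced arthritis in male DBA/1 mice. Bovine type II collagen (2 mg/mL) was emulsified 1:1 in Freund's complete adjuvant and 0.1 mL injected at the tail base on day 0, with a booster on day 21. Daily ip dosing in DMSO at 2 mL/Kg began 1 h before the booster. Arthritis index was scored through day 41. Histology groups were killed at day 32 after […] of dosing; hind paws were scored blind (0-5) for infiltration, hyperplasia and damage.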

For assay [11], the system named is Mus musculus. The assay is described as follows: Reduction in PGE2 level in DBA/1 mouse plasma at 0.3 mg/kg, ip by EIA analysis relative to control. The assay is classed as functional, organism-based. Set-up: dose 0.3 mg/kg. In a few lines:
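Plasma came from collagen-induced arthritic DBA/1 mice at termination, about 5 h after the last daily ip dose. Samples were diluted 1:1000-1:6000 in EIA buffer and incubated 18 h at 4 °C in a PGE2 EIA, read at OD550. Levels are expressed relative to DMSO-vehicle arthritic mice; n=10-11 per group, ±SD.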

For assay [12], the system named is Mus musculus. Kind of assay: Antiinflammatory activity in DBA/1 mouse […] assessed as reduction in capillary and synovial hyperplasia at 7.5 mg/kg, ip treatment started on day 21 after […] measured on day 32. Details: dose 7.5 mg/kg. The assay is classed as functional, organism-based. In a few lines: as §3
Assay [13] relates to Mus musculus. Kind of assay: Antiinflammatory activity in DBA/1 mouse […] model assessed as reduction in articular cavity at 7.5 mg/kg, ip treatment started on day 21 after second […] measured on day 32. It counts as functional, organism-based. Set-up: dose 7.5 mg/kg. The method, boiled down: as §3
Where [14] appears, read: Homo sapiens, SW982, 4 h, read-out: IC50.

A word on the inhibition: it is the percentage by which the read-out fell short of the control. By IC50 is commonly meant the midpoint of a concentration-inhibition curve. Consider `CCCCCCCCc1ccc(OCC(=O)c2nccs2)cc1`, for which the XI50 (mole fraction) in [1] came out at 0.02. In [2], this compound came in with an inhibition at 10 µM above 90%. The values for the inhibition in [3], in assay [5] and in assay [7] were above 90%, 46% and 43%, respectively. In addition, the IC50 in assay [4] (setting [14]) amounted to 3.6 µM. The inhibition result in assay [6] was “inactive”.
In the case of `CCCCCCCCc1ccc(OCC(=O)c2nc3ccccc3s2)cc1`, the XI50 (mole fraction) in assay [1] stood at 0.06. Moreover, the inhibition at 10 µM was determined as 71% in assay [2] and 35% in [8]. The inhibition was above 90% in assay [3] and 55% in assay [5]. Further, in assay [4] (setting [14]), the IC50 worked out at 5.3 µM. For the same compound, the inhibition entry in assay [7] was “inactive”.
As for `CCCCCCCCc1ccc(OCC(=O)c2nc(CC(=O)OCC)cs2)cc1`, the inhibition at 10 µM was 71% in [2] and 20% in assay [8]. In addition, the values for the inhibition in assay [3], in [5] and in assay [7] were 64%, 50% and 25%, respectively. For the same compound, the IC50 in [4] (setting [14]) was 5 µM; in assay [9], “Not Active”.
On to `CN(Cc1cnc2nc(N)nc(N)c2n1)c1ccc(C(=O)N[C@@H](CCC(=O)O)C(=O)O)cc1`, for which the inhibition entry in assay [10], in assay [12] and in assay [13] was “inactive” each time. Further, the inhibition result in [11] is “Active”.
In the case of `CCCCCCCCCCCCOCC(=O)c1nc(C(=O)OCC)cs1`, testing at 10 µM in assay [2] gave an inhibition of 9%. Also, the values for the inhibition in [3], in assay [5] and in assay [7] were 48%, 48% and 21%, respectively. The IC50 entry in assay [4] (sw982) and in [9] was “Not Active” each time. For the same compound, in [6], the inhibition result was “inactive”.
In the case of `O=C(COc1ccc(F)cc1)c1nccs1`, the inhibition entry in assay [2] was “inactive”. In addition, the results for the inhibition in [3], in assay [5] and in assay [7] were 58%, 4% and 7%, respectively. Further, the IC50 result in assay [9] is “Not Active”. The compound also returned an inhibition at 10 µM in [8] of 25%.
As to `O=C(COc1ccc(-c2ccccc2)cc1)c1nccs1`, the inhibition at 10 µM in [2] worked out at 73%; in assay [8], 25%. The inhibition was determined as 80% in assay [3], 41% in assay [5] and 26% in assay [7]. The IC50 is 2.8 µM in assay [4] (setting [14]) and “Not Active” in [9].
As for `CCCCCCCCCCCCOCC(=O)c1nc(CC(=O)OCC)cs1`, the inhibition entry in assay [2], in assay [6] and in assay [7] was “inactive” in each case. The inhibition worked out at 49% in assay [3] and 55% in assay [5].
With `O=C(COc1ccccc1)c1nccs1`, the inhibition at 10 µM in assay [2] is 12%; in assay [8], 20%. In addition, the results for the inhibition in [3], in assay [5] and in assay [7] were 40%, 0% and 26%, respectively. In addition, the IC50 result in assay [4] (sw982) and in [9] was “Not Active” each time.
